# Measurements: ChEMBL document CHEMBL3091432, “(S)-4-Trimethylsilyl-3-butyn-2-ol as an auxiliary for stereocontrolled synthesis of salinosporamide analogs with modifications at positions C2 and C5” (Bioorg Med Chem Lett, 2013)
# Active and inactive are the calls of the source. The rule behind the calls is not given here.
# Key:
# [1] = target: T1, Proteasome Macropain subunit MB1 (Homo sapiens) (UniProt P28074); experiment: Inhibition of human 20S proteasome beta 5 subunit assessed as non-cyclized product formation after 5 to 10 mins by ESI-TOF analysis
# T1 sequence (whole entry): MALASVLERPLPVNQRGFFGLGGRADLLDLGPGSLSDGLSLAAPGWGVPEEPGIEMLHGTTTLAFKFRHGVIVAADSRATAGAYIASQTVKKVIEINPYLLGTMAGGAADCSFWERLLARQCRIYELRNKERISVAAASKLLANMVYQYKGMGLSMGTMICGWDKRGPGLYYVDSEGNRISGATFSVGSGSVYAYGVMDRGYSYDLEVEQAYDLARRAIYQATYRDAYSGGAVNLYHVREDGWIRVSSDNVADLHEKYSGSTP
# Method in brief: (§1)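 Purified human 20S proteasome (1.4 μM) incubated at 23 °C with a 10-fold molar excess of inhibitor in pH 7.5 buffer (10 mM Tris/HCl, 1 mM EDTA, 1 mM DTT, <1% DMSO) for varying times. Reactions stopped by denaturing quench, desalted on C4 tips, eluted with 70:30:0.1 acetonitrile–water–formic acid, then analysed by mass spectrometry to follow each step of subunit modification.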
# [2] = target: T1, Proteasome Macropain subunit MB1 (Homo sapiens); experiment: Inhibition of human 20S proteasome beta 5 subunit assessed as cyclized acylated protein adduct formation after 48 hrs by FT-MS analysis; method in brief: as §1
# [3] = target: T1, Proteasome Macropain subunit MB1 (Homo sapiens); experiment: Inhibition of human 20S proteasome beta 5 subunit assessed as cyclized acylated protein adduct formation after 48 hrs by ESI-TOF analysis; method in brief: as §1
# [4] = target: T1, Proteasome Macropain subunit MB1 (Homo sapiens); experiment: Inhibition of human 20S proteasome beta 5 subunit assessed as hydrolysis of non-cyclized product after 48 hrs by ESI-TOF analysis; method in brief: as §1
# [5] = target: T1, Proteasome Macropain subunit MB1 (Homo sapiens); experiment: Inhibition of human 20S proteasome beta 5 subunit assessed as hydrolysis of non-cyclized product after 48 hrs by FT-MS analysis; method in brief: as §1
# [6] = target: T2, Proteasome Macropain subunit MB1 (Homo sapiens, UniProt P28074); experiment: Inhibition of chymotrypsin like activity of 20S proteasome in HEK293 cells after 24 hrs by microscopic analysis; assay type: cell-based
# T2 sequence (P28074 whole entry): T1 sequence (whole entry)
# Method in brief: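 Image-based screen in a stably transfected HEK cell line expressing a GFP-tagged proteasomal substrate. Proteasomal inhibition is read out by cellular fluorescence.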
# [7] = target: T2, Proteasome Macropain subunit MB1; experiment: Inhibition of chymotrypsin like activity of human 20S proteasome after 1 hr by luminescence assay
# [8] = target: T1, Proteasome Macropain subunit MB1 (Homo sapiens); experiment: Inhibition of human 20S proteasome beta 5 subunit assessed as non-cyclized product formation after 5 to 10 mins by FT-MS analysis; method in brief: as §1
# [9] = target: T1, Proteasome Macropain subunit MB1 (Homo sapiens); experiment: Inhibition of human 20S proteasome beta 5 subunit assessed as cyclized acylated protein adduct formation after <20 mins by ESI-TOF analysis; method in brief: as §1
# [10] = target: T1, Proteasome Macropain subunit MB1 (Homo sapiens); experiment: Inhibition of human 20S proteasome beta 5 subunit assessed as cyclized acylated protein adduct formation after <20 mins by FT-MS analysis; method in brief: as §1
Compound,inhibition [1],inhibition [2],inhibition [3],inhibition [4],inhibition [5],EC50 [6] [µM],IC50 [7] [µM],inhibition [8],inhibition [9],inhibition [10]
C[C@@]12OC(=O)[C@]1([C@@H](O)C1CCCCC1)NC(=O)[C@@H]2CCCCl,Active,inactive,inactive,inactive,inactive,0.09,0.05,Active,–,–
C[C@@]12OC(=O)[C@]1([C@@H](O)Cc1ccccc1)NC(=O)[C@@H]2CCCl,–,–,–,–,–,0.332,0.5,–,–,–
C[C@@]12OC(=O)[C@]1([C@@H](O)C1CC1)NC(=O)[C@@H]2CCCl,–,–,–,–,–,0.36,0.028,–,–,–
COC(=O)C[C@H]1C(=O)N[C@@]2([C@@H](O)C3CCCCC3)C(=O)O[C@@]12C,–,–,–,–,–,–,0.5,–,–,–
C[C@@]12OC(=O)[C@]1([C@@H](O)C1CCCCC1)NC(=O)[C@@H]2CC=O,–,–,–,–,–,–,0.33,–,–,–
C[C@@]12OC(=O)[C@]1([C@@H](O)C1CCCCC1)NC(=O)[C@@H]2CCCl,Active,–,–,–,–,0.01,0.023,Active,Active,Active
C[C@@]12OC(=O)[C@]1([C@@H](O)[C@@H]1C=CCCC1)NC(=O)[C@@H]2CCCl [MARIZOMIB],Active,–,–,–,–,–,0.022,Active,Active,Active
